From ChEMBL document CHEMBL1146603, “Use of a pharmacophore model to discover a new class of influenza endonuclease inhibitors” (J Med Chem, 2003)

What was measured:
[1] = target: Polymerase acidic protein (Influenza A virus (A/Puerto Rico/8/1934(H1N1)), UniProt P03433); assay: Inhibitory concentration against cap-dependent endonuclease activity of influenza virus RNP; assay type: functional, unidentified influenza virus
Procedure, shortened: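 Gel-based cap-dependent endonuclease assay. 1 nM influenza RNP was incubated with 0.1 nM cap-labeled 20-mer G20 RNA in 50 mM Tris-HCl pH 8 with 1 mM MgCl₂, 20 mM KCl, 1 U/μL RNase inhibitor and 0.3% Triton X-100, for 5 min at 31 °C. Cleavage products were resolved on polyacrylamide gels and quantified by phosphorimager. IC50 came from dose–response curves.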

[2] = target: Polymerase acidic protein (Influenza A virus (A/Puerto Rico/8/1934(H1N1))) (UniProt P03433); assay: Percent inhibition of cap-dependent endonuclease activity of influenza virus RNP at 100 uM; assay type: functional; conditions: unidentified influenza virus
[3] = target: Polymerase acidic protein (Influenza B virus (strain B/Lee/1940), UniProt Q9QLI9); assay: Inhibitory concentration against cap-dependent endonuclease activity of influenza B/Lee/40 RNP; assay type: functional
Procedure, shortened: (§1)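 Cap-dependent transcription run on a filter plate. 10 nM RNP purified from A/PR/8/34 or B/Lee/40 virus was mixed with 0.01 mg/mL AMV RNA, 50 μM GTP, 50 μM CTP, 500 μM ATP and 5 μM [radiolabeled] UTP. Buffer was 50 mM Tris-HCl pH 8 with 100 mM KCl, 5 mM MgCl₂, 10% DMSO, 5 mM DTT and 0.2 mg/mL BSA. Incubation was 90 min at 31 °C. TCA-precipitated RNA was scintillation-counted. IC50 came from dose–response curves.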

[4] = target: Polymerase acidic protein (Influenza A virus (A/Puerto Rico/8/1934(H1N1)), UniProt P03433); assay: Inhibitory concentration against cap-dependent endonuclease activity of influenza A/PR/8/34 RNP; assay type: functional; procedure, shortened: as §1
[5] = test system: unidentified influenza virus; assay: Effective concentration against influenza virus in MDCK cells; assay type: functional, organism-based
Procedure, shortened: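 Antiviral dose–response read as protection of MDCK cells from influenza virus-induced cell death.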

Polymerase acidic protein, sequence (Q9QLI9 whole entry): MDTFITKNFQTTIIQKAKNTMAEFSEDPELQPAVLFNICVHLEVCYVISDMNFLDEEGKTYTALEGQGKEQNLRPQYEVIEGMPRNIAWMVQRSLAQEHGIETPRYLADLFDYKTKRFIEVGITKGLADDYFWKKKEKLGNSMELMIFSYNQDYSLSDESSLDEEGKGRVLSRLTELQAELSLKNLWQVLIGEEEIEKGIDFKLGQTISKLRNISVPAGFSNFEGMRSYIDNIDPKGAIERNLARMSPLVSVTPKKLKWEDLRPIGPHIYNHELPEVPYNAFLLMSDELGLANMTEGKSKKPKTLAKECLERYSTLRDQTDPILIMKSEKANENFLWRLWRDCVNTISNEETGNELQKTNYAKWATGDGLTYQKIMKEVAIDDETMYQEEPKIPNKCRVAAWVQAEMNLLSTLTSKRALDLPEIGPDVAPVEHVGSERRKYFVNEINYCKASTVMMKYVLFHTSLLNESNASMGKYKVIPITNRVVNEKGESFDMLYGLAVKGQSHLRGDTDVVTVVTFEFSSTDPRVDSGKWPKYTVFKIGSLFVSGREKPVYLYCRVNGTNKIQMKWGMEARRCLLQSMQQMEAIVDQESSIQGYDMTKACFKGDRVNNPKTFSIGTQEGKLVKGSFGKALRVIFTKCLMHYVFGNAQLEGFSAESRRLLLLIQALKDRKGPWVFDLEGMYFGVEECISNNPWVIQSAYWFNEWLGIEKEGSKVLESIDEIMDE

Row | SMILES | IC50 [1] [µM] | IC50 [4] [µM] | also measured
1 | O=c1[nH]c2nccnc2c(=O)n1O | 95 | – | –
2 | O=C1Cc2ccccc2CC(=O)N1O | > 1000 | – | –
3 | O=C1Cc2ccccc2CN1O | 100 | – | inhibition [2]: 25%
4 | CC(=O)c1c(O)n(O)c2cc(NC(=O)c3ccc4ccccc4c3)ccc12 | – | 9 | IC50 [3]: 18 µM; EC50 [5]: 21 µM
5 | O=C(/C=C/c1ccccc1Cl)Nc1ccc2c(C(=O)c3ccccc3)c(O)n(O)c2c1 | – | 9.5 | IC50 [3]: 26 µM; EC50 [5]: > 30 µM
6 | COCON1C(=O)C(CC(C)C)=N/C(=C\C(C)C)C1=O | > 355 | – | –
7 | CC(=O)c1c(O)n(O)c2cc(NC(=O)c3cnc4ccccc4n3)ccc12 | – | 11 | –
8 | O=C(Nc1cccc(C(=O)O)c1)Nc1ccc2c(C(=O)c3ccccc3)c(O)n(O)c2c1 | – | 3 | IC50 [3]: 6 µM; EC50 [5]: > 100 µM
9 | CCC(=O)c1c(O)n(O)c2cc(NC(=O)Nc3ccc(Cl)cc3)ccc12 | – | 38 | –
10 | Cc1cc(C(=O)Nc2ccc3c(C(=O)c4ccccc4)c(O)n(O)c3c2)no1 | – | 9.5 | EC50 [5]: > 100 µM
11 | CCC(=O)c1c(O)n(O)c2cc(NC(=O)c3ccc(Cl)cc3Cl)ccc12 | – | 45 | –
12 | O=C1CCc2ccccc2C(=O)N1O | > 1000 | – | –
13 | O=C(Nc1ccc2c(C(=O)c3ccccc3)c(O)n(O)c2c1)c1ccc2ccccc2c1 | – | 8 | IC50 [3]: 29 µM; EC50 [5]: > 40 µM
14 | CCC(=O)c1c(O)n(O)c2cc(NC(=O)c3cnc4ccccc4n3)ccc12 | – | 10 | –
15 | O=C(Nc1ccc2c(C(=O)c3ccccc3)c(O)n(O)c2c1)c1ccccc1 | – | 10 | IC50 [3]: 56 µM; EC50 [5]: > 90 µM
16 | O=C(Nc1ccc2c(C(=O)c3ccccc3)c(O)n(O)c2c1)NC1CCCCC1 | – | 50 | –
17 | CON1C(=O)Cc2ccccc2C1=O | 710 | – | –
18 | O=C(c1ccccc1)c1c(O)n(O)c2cc(NS(=O)(=O)c3cccs3)ccc12 | – | 48 | –
19 | O=C(c1ccccc1)c1c(O)n(O)c2cc(NC(=O)C3CCCCC3)ccc12 | – | 18 | –
20 | O=C(Nc1ccc2c(C(=O)c3ccccc3)c(O)n(O)c2c1)c1ccc(Cl)cc1Cl | – | 38 | –

Row | SMILES | IC50 [1] [µM] | IC50 [4] [µM] | also measured
21 | CC(=O)c1c(O)n(O)c2cc(NC(=O)Nc3cccc(C(=O)O)c3)ccc12 | – | 14 | –
22 | CCC(=O)c1c(O)n(O)c2cc(NC(=O)Nc3ccccc3)ccc12 | – | 40 | –
23 | CCc1cc(OC)c(OC)c(C(=O)NC[C@@H]2CCCN2CC)c1OC | – | 32 | –
24 | NN1C(=O)Cc2ccccc2C1=O | 800 | – | –
25 | O=C1c2ccccc2C(=O)N1O | > 500 | – | –
26 | CC(=O)c1c(O)n(O)c2cc(NC(=O)/C=C/c3ccccc3Cl)ccc12 | – | 26 | –
27 | O=C(O)C(=O)/C=C(\O)c1ccc(C2CCCCC2)cc1 | 5 | – | –
28 | O=C(Nc1ccc2c(C(=O)c3ccccc3)c(O)n(O)c2c1)c1cccs1 | – | 20 | –
29 | CCC(=O)c1c(O)n(O)c2cc(NC(=O)c3cccs3)ccc12 | – | 35 | –
30 | O=C(Nc1ccc2c(C(=O)c3ccccc3)c(O)n(O)c2c1)c1cnc2ccccc2n1 | – | 17 | –
31 | CC(=O)c1c(O)n(O)c2cc(NC(=O)c3cccs3)ccc12 | – | 40 | –
32 | O=C(NO)c1ccccc1 [BENZOHYDROXAMATE] | > 500 | – | –
33 | CC(C)/C=C1\N=C(CC(C)C)C(=O)N(O)C1=O | 5.5 | – | –
34 | CC(C)CC1=N/C(=C\c2ccc(F)cc2)C(=O)NC1=O | > 365 | – | –
35 | O=C(Nc1ccccc1)Nc1ccc2c(C(=O)c3ccccc3)c(O)n(O)c2c1 | – | 29 | –
36 | O=c1c2nccnc2ncn1O | > 500 | – | –
37 | CCC(=O)c1c(O)n(O)c2cc(NC(=O)Nc3ccccc3Cl)ccc12 | – | 50 | –
38 | CCC(=O)c1c(O)n(O)c2cc(NC(=O)Nc3cccc(C(=O)O)c3)ccc12 | – | 10 | –
39 | CCC(=O)c1c(O)n(O)c2cc(NC(=O)/C=C/c3ccccc3Cl)ccc12 | – | 8 | –
